Series [1] has as its target T1, Parkinson disease protein 7 (Homo sapiens) (UniProt Q99497).
T1 sequence (whole entry): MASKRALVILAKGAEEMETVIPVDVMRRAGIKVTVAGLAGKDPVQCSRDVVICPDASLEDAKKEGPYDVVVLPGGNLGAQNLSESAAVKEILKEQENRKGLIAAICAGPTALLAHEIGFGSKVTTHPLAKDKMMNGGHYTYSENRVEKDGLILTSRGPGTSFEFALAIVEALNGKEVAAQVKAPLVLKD
The series is described as follows: Binding affinity to PARK7 in A549 cells assessed as band shift at 5 uM incubated for 24 hrs by SDS-PAGE based fluorescence scanning immunoblotting analysis. On the technique in general: In western blotting, separated proteins are transferred to a membrane and probed.

In series [2] the target is T1, Parkinson disease protein 7 (Homo sapiens). Description: Binding affinity to PARK7 in HEK293T cells upto 10 uM incubated for 4 hrs by SDS-PAGE based fluorescence scanning immunoblotting analysis. Type of series: cell-based. The essentials:
(§1)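 HEK293T or A549 cells given the Bodipy probe at 0–10 μM for 4 h, then lysed. Lysates run on 12% Bis-Tris SDS-PAGE and fluorescence-scanned. Immunoblot for PARK7 with β-actin as loading control.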

For series [3], the system named is HEK-293T. Description: Cellular protein labelling in HEK293T cells transfected with PARK7 siRNA assessed as unspecific 55-75 kDa band formation at 5 uM incubated for 4 hrs by SDS-PAGE based fluorescence scanning immunoblotting analysis. Format: functional, cell-based. As to conditions: Homo sapiens. The essentials: (§2)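 HEK293T or A549 cells reverse-transfected with pooled PARK7 siRNA (Dharmafect 1), grown 48 h, then given probe at 5 μM final for 4 h. Lysates analysed by SDS-PAGE fluorescence scan and PARK7 immunoblot against control-transfected cells.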

Series [4] concerns A549. Description: Cellular protein labelling in human A549 cells transfected with PARK7 siRNA assessed as PARK7 specific band formation at 5 uM incubated for 4 hrs by SDS-PAGE based fluorescence scanning immunoblotting analysis. Format: functional, cell-based. Summed up:
as §2

The nature of series [5]: Drug penetration in human A549 cells at 5 uM incubated for 1 hrs by DAPI staining based confocal microscopic analysis. Type of series: ADME, cell-based. To be noted: a549, 1 h. Summed up: (§3)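 A549 cells incubated with probes at 5 μM final over a time course (1–24 h). For microscopy, cells on coverslips were fixed in 3.7% formaldehyde/PBS for 20 min, mounted with DAPI and imaged by confocal (63× oil). In parallel, cells were lysed for SDS-PAGE fluorescence scan and PARK7 immunoblot.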

Series [6] deals with T1, Parkinson disease protein 7 (Homo sapiens). Description: Binding affinity to PARK7 in human A549 cells assessed as band shift at 5 uM incubated for 4 hrs by SDS-PAGE based fluorescence scanning immunoblotting analysis relative to control. Format: cell-based. Summed up: as §3
The target is the same in series [7]. The series is described as follows: Binding affinity to recombinant human PARK7 incubated for 1 hrs by coomassie staining based SDS-PAGE fluorescence scanning analysis. To be noted: dose 0.1-10 µM.
Series [8] deals with A549. The series is described as follows: Cellular protein labelling in human A549 cells assessed as unspecific 55-75 kDa band formation at 5 uM by SDS-PAGE based fluorescence scanning immunoblotting analysis. Format: functional, cell-based. The essentials:
(§4)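 Probes applied to intact HEK293T or A549 cells at 5 μM final for 24 h, then lysed. Read-out by SDS-PAGE fluorescence scan and immunoblot against PARK7, looking at the ~25 kDa labelled band, PARK7 band shift and extra bands.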

Series [9] has as its system HEK-293T. The series is described as follows: Cellular protein labelling in HEK293T cells transfected with PARK7 siRNA assessed as PARK7 specific band formation at 5 uM incubated for 4 hrs by SDS-PAGE based fluorescence scanning immunoblotting analysis. To be noted: Homo sapiens. Format: functional, cell-based. Summed up:
as §2

The target of series [10] is T1, Parkinson disease protein 7 (Homo sapiens). Description: Binding affinity to PARK7 in human A549 cells upto 10 uM incubated for 4 hrs by SDS-PAGE based fluorescence scanning immunoblotting analysis. Format: cell-based. The essentials: as §1
The test system of series [11] is A549. Description: Cellular protein labelling in human A549 cells transfected with PARK7 siRNA assessed as unspecific 55-75 kDa band formation at 5 uM incubated for 4 hrs by SDS-PAGE based fluorescence scanning immunoblotting analysis. Format: functional, cell-based. Summed up: as §2
Series [12] concerns the target T1, Parkinson disease protein 7 (Homo sapiens). Description: Binding affinity to PARK7 in human A549 cells assessed as band shift at 5 uM incubated for 24 hrs by SDS-PAGE based fluorescence scanning immunoblotting analysis. Type of series: cell-based. The essentials: as §4
The test system of another series is A549 (Homo sapiens). Description: Cellular protein labelling in A549 cells assessed as unspecific 55-75 kDa band formation at 5 uM by SDS-PAGE based fluorescence scanning immunoblotting analysis.
Series [13] addresses T1, Parkinson disease protein 7 (Homo sapiens). The series is described as follows: Binding affinity to recombinant human PARK7 at 2 uM incubated for 1 hrs by coomassie staining based SDS-PAGE fluorescence scanning analysis relative to control.

Calls of active or inactive are those of the source. The rule behind the calls is not given here.

With `CC1=CC(C)=[N+]2C1=C(CCCCc1cn(-c3ccc(F)c(C(=O)N4CCc5nc(NC(=O)[C@@H]6CCN(C#N)C6)sc5C4)c3)nn1)c1c(C)cc(C)n1[B-]2(F)F`, the result (in [1]; in series [2]; in the series on HEK-293T [3]; in the series on A549 [8]; in [10]; in the series with A549 [11]) was Active. Moreover, the outcome (in [12]; in the series on A549 (Homo sapiens)) was Active. Moreover, the outcome in the series on A549 [4] and in the series with HEK-293T [9] was inactive. The Drug uptake entry in series [5] was “Active”. The Activity in [6] is 100%; in series [7], “Dose-Dependent Effect”; in series [13] it was 100%.

The values are drawn from ChEMBL document CHEMBL5506034, “Development of Inhibitors, Probes, and PROTAC Provides a Complete Toolbox to Study PARK7 in the Living Cell” (J Med Chem, 2024).
